Experimental data: ChEMBL document CHEMBL3808312, “Bioactive Constituents of Glycyrrhiza uralensis (Licorice): Discovery of the Effective Components of a Traditional Herbal Medicine” (J Nat Prod, 2016)
Activity calls are given as the source filed them. No cut-off for these calls is given here.

Tests used:
Influenza A virus [1] = assay: Antiviral activity against Influenza A virus A/WSN/33(H1N1) infected in MDCK cells at 100 uM preincubated with virus for 15 mins followed by cells addition measured at 36 hrs post infection; format: functional, A/WSN/1933(H1N1)
Summary of the method: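 MDCK canine kidney cells grown in DMEM and infected with influenza A/WSN/33 (H1N1). Compounds screened at 100 μM. Oseltamivir phosphate served as the positive control.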

Influenza A virus [2] = assay: Antiviral activity against Influenza A virus A/WSN/33(H1N1) infected in dog MDCK cells preincubated with virus for 15 mins followed by cells addition measured at 36 hrs post infection; format: functional, organism-based; conditions: A/WSN/1933(H1N1)
[3] = biological target: T1, Nuclear factor erythroid 2-related factor 2 (Homo sapiens) (UniProt Q16236); assay: Activation of NRF2 transcription in human HepG2C8 cells at 10 uM after 6 hrs by luciferase reporter gene assay relative to control; format: cell-based
T1 sequence (whole entry): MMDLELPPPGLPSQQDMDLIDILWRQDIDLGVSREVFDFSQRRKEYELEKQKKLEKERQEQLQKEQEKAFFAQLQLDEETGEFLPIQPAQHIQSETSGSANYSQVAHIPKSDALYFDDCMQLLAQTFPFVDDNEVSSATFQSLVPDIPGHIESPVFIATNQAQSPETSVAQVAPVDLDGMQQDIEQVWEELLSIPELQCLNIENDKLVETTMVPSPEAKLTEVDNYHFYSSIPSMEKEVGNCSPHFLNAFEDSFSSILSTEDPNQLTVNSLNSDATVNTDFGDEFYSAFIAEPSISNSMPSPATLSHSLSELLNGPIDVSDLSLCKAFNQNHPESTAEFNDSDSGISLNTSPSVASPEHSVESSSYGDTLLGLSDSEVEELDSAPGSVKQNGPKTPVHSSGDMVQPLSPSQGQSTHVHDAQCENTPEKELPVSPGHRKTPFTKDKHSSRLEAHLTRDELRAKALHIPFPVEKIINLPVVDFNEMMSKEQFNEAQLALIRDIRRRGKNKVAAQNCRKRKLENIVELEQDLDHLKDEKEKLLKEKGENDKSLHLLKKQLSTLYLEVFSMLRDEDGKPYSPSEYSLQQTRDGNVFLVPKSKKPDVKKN
Summary of the method: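 Luciferase reporter in HepG2C8 cells, which are HepG2 stably transfected with an Nrf2 luciferase reporter and grown in MEM. Screened at 10 μM, with dose-response over 2.5−40 μM. Activity expressed as fold of control. tBHQ positive control.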

[4] = (§1) Inhibition of NFkappaB transcription in human SW480 cells at by luciferase reporter gene assay; format: cell-based
Summary of the method: (§2)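 SW480 cells (RPMI1640) stably transfected with an NF-κB luciferase reporter. […] MG132 positive control.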

SW480 [5] = assay: as §1; format: cell-based; summary of the method: as §2
SW480 [6] = assay: Inhibition of NFkappaB transcription in human SW480 cells at 10 uM by luciferase reporter gene assay; format: cell-based; summary of the method: as §2
[7] = biological target: T2, Tyrosinase (Homo sapiens) (UniProt P14679); assay: Inhibition of tyrosinase (unknown origin) using L-tyrosine as substrate assessed as oxidation of L-tyrosine at 20 uM after 15 mins
T2 sequence (whole entry): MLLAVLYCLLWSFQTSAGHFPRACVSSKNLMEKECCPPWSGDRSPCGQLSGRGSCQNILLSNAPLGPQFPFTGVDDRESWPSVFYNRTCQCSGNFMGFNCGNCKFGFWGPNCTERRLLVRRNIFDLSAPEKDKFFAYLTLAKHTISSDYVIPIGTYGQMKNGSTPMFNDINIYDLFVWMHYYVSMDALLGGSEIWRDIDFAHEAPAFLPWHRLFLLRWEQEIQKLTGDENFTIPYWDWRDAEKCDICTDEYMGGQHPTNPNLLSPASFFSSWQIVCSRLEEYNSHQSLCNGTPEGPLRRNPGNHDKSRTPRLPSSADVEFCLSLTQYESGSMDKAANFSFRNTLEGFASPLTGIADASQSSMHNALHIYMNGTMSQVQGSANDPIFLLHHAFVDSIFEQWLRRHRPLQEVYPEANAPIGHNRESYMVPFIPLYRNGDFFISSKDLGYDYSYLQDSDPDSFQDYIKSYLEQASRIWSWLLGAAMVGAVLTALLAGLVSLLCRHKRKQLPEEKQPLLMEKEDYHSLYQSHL
Summary of the method: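 Tyrosinase at 333 U/mL (stock) in 45 mM sodium phosphate, pH 6.6, with 2 mM L-tyrosine (stock). Incubated 37 °C for 15 min; oxidation read at 492 nm. Screened at 20 μM; dose-response for IC50. Glyasperin C positive control.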

[8] = biological target: T3, Tyrosine-protein phosphatase non-receptor type 1 (Homo sapiens) (UniProt P18031); assay: Inhibition of recombinant human PTP1B assessed as hydrolysis of p-nitrophenyl phosphate at 25 uM after 30 mins relative to control
T3 sequence (whole entry): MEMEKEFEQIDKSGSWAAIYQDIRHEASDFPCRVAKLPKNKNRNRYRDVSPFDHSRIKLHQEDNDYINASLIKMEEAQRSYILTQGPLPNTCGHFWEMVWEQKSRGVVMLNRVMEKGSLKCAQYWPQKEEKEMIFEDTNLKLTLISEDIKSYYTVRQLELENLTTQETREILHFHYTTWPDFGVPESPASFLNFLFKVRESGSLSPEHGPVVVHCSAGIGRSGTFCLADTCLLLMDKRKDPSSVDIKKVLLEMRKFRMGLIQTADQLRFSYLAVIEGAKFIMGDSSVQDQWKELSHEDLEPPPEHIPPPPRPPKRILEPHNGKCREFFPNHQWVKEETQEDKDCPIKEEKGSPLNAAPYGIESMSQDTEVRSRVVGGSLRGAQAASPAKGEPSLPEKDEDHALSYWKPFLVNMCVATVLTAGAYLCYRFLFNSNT

RAW264.7 = assay: Antiinflammatory activity in mouse RAW264.7 cells assessed as inhibition of LPS-induced nitric oxide production after 24 hrs by Griess assay; format: functional, cell-based; conditions: RAW264.7, 24 h
Summary of the method: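 RAW264.7 cells plated at 1.2 × 10^5/well in RPMI1640 and co-treated with compound and 1 μg/mL LPS for 24 h. Nitrite in medium read with Griess reagent (sulfanilamide/naphthylethylenediamine, phosphoric acid) after 15 min at 37 °C, absorbance 540 nm. […] Curcumin positive control.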

MCF7 = assay: Cytotoxicity against human MCF7 cells assessed as reduction in cell viability after 24 hrs by MTS assay; format: functional, cell-based; conditions: MCF7, 24 h
Summary of the method: (§3)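 Cells seeded at 5 × 10^3/well and cultured overnight, then exposed to compounds for 24 h. Viability read by MTS. Media: SW480 in RPMI1640, A549 in DMEM, MCF7 in MEM. […] Irinotecan positive control.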

HepG2 = assay: Cytotoxicity against human HepG2 cells assessed as reduction in cell viability after 24 hrs by MTS assay; format: functional, cell-based; conditions: HepG2, 24 h; summary of the method: as §3
SW480 [9] = assay: Cytotoxicity against human SW480 cells assessed as reduction in cell viability after 24 hrs by MTS assay; format: functional, cell-based; conditions: SW480, 24 h; summary of the method: as §3
A549 = assay: Cytotoxicity against human A549 cells assessed as reduction in cell viability after 24 hrs by MTS assay; format: functional, cell-based; conditions: A549, 24 h; summary of the method: as §3

Molecule `C[C@H]1O[C@H](O[C@H]2CC(C)(C)C[C@@H]3C4=CC(=O)[C@H]5[C@]6(C)CC[C@@H](O[C@@H]7O[C@H](C(=O)O)[C@@H](O)[C@H](O)[C@H]7O[C@@H]7O[C@H](C(=O)O)[C@@H](O)[C@H](O)[C@H]7O)C(C)(C)[C@H]6CC[C@]5(C)[C@@]4(C)CC[C@]23C)[C@@H](O)[C@@H](O)[C@@H]1O` has an Activity (Influenza A virus [1]) of 47%, an IC50 (Influenza A virus [2]) of 39.6 µM and a fold change (FC) [3] of 1.53.

For `CC1(C)C=Cc2c(ccc3c2OC[C@@H](c2ccc(O)cc2O)C3)O1` [GLABRIDIN], the IC50 [4] was 21.4 µM, the inhibition (SW480 [5]) was “Dose-dependent effect” and the inhibition (SW480 [6]) was over 30%.

`COc1c2c(cc3oc(=O)c4c5ccc(O)cc5oc4c13)OC(C)(C)CC2` showed a fold change (FC) [3] of 3.32.

With `COc1cc(/C=C/C(=O)c2ccc(O)cc2O)ccc1O` the inhibition [7] was “Active”.

With `COc1cc2c(c(OC)c1CC=C(C)C)C=C(c1ccc(O)cc1O)CO2` the inhibition [7] was “inactive”.

In the case of `COc1c(CC=C(C)C)c(O)cc2oc(-c3ccc(O)cc3O)cc12` [LICOCOUMARONE], the IC50 [4] is reported as 5.1 µM, the inhibition (SW480 [5]) is reported as “Dose-dependent effect” and the Activity (Influenza A virus [1]) is reported as over 30%. For the same molecule, the inhibition (SW480 [6]) was over 30%, the inhibition [8] was over 90% and the IC50 (RAW264.7) was 8.5 µM.

With `COc1ccc2c(c1)OC1C2COC2=CC(=O)CCC21O` (stereo not given) the IC50 [4] was 16.9 µM, the inhibition (SW480 [5]) was “Dose-dependent effect” and the inhibition (SW480 [6]) was over 30%. The inhibition [8] was “inactive”.

For `CCc1c2c(nc3ccc(OC(=O)N4CCC(N5CCCCC5)CC4)cc13)-c1cc3c(c(=O)n1C2)COC(=O)[C@]3(O)CC` [IRINOTECAN], the IC50 (MCF7) was 500 nM, the IC50 (HepG2) was 900 nM and the IC50 (SW480 [9]) was 1400 nM. For the same molecule, the IC50 (A549) was 800 nM.

For `C[C@@H]1O[C@@H](c2c(O)c([C@@H]3O[C@H](COC(=O)CC(C)(O)CC(=O)O)[C@@H](O)[C@H](O)[C@H]3O)c3oc(-c4ccc(O)cc4)cc(=O)c3c2O)[C@H](O)[C@H](O)[C@H]1O` (stereo not given in full), the fold change (FC) [3] was 1.5.

In the case of `CC(C)=CCc1c(O)cc2oc(-c3ccc(O)cc3)c(O)c(=O)c2c1O`, the inhibition [8] is reported as 51%.

With `CC(C)=CCc1cc(-c2oc3cc(O)cc(O)c3c(=O)c2O)cc(O)c1O` the inhibition [8] was “Active”.

Work on `CC(C)=CCc1cc(-c2oc3cc(O)cc(O)c3c(=O)c2O)ccc1O` yielded an inhibition [8] of 98%.

Molecule `COc1cc2oc(=O)c(-c3ccc(O)cc3O)cc2c(OC)c1CC=C(C)C` has a fold change (FC) [3] of 0.88.

Work on `C[C@@H]1[C@@H](O[C@@H]2O[C@H](C(=O)O)[C@@H](O)[C@H](O)[C@H]2O[C@@H]2O[C@H](C(=O)O)[C@@H](O)[C@H](O)[C@H]2O)CC[C@]2(C)[C@H]3CC=C4[C@H]5C[C@@](C)(C(=O)O)CC[C@]5(C)CC[C@@]4(C)[C@]3(C)CC[C@@H]12` yielded an Activity (Influenza A virus [1]) of 47% and an IC50 (Influenza A virus [2]) of 39.6 µM.

With `C=CC(C)(C)c1c(O)cc(OC)c2cc(-c3ccc(O)cc3O)c(=O)oc12` the fold change (FC) [3] was 0.88.

In the case of `CC1(C)[C@@H](O[C@@H]2O[C@H](C(=O)O)[C@@H](O)[C@H](O)[C@H]2O[C@@H]2O[C@H](C(=O)O)[C@@H](O)[C@H](O)[C@H]2O)CC[C@]2(C)[C@H]3C(=O)C=C4[C@H]5C[C@](C)(C(=O)O)CC[C@]5(C)CC[C@@]4(C)[C@]3(C)CC[C@@H]12`, the Activity (Influenza A virus [1]) is reported as 47% and the IC50 (Influenza A virus [2]) is reported as 39.6 µM.

With `COc1cc2c(c3oc(-c4ccc(O)cc4O)cc13)C(C)(C)C(C)O2` (stereo not given) the inhibition [8] was over 90%.

`COc1c(CC=C(C)C)c(O)cc2oc(=O)c3c4ccc(O)cc4oc3c12` gave a fold change (FC) [3] of 0.88.
